According to the M2OR odorant receptor database:
Substitutions are numbered along the chain they refer to.

Tests used:
Conditions in all cases: stereoisomer not certain
OR1F12P (Homo sapiens) = target: T1, OR1F12P (Homo sapiens) (UniProt Q8NHA8)
T1 sequence (whole entry): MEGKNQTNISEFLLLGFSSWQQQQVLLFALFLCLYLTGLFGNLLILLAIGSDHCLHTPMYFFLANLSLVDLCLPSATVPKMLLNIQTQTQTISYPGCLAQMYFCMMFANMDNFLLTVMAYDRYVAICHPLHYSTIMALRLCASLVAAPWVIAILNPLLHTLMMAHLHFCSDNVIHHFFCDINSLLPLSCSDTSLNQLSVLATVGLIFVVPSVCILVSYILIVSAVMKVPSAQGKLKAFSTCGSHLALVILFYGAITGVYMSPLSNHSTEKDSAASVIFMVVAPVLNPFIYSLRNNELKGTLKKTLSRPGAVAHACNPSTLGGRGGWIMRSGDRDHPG
Summary of the method: (§1)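 Assay methods differ from source to source, frequently being transient luciferase assays in mammalian cell lines. For each receptor–molecule pair, the label responsive (active) applies when the original authors judged the measured signal statistically different from baseline, and non-responsive (inactive) applies otherwise.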

OR1F1 = test system: T2, OR1F1
T2 sequence (whole entry): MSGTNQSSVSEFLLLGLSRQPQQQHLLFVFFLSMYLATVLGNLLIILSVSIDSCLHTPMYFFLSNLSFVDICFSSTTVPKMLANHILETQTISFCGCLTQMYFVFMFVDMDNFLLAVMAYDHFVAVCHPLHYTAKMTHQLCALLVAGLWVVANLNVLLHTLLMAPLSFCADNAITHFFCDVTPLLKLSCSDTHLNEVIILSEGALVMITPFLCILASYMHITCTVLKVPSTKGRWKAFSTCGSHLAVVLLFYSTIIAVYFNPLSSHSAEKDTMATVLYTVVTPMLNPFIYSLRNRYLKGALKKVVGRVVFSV
Summary of the method: as §1

OR1G1 (Homo sapiens) = target: T3, OR1G1 (Homo sapiens) (UniProt P47890)
T3 sequence (whole entry): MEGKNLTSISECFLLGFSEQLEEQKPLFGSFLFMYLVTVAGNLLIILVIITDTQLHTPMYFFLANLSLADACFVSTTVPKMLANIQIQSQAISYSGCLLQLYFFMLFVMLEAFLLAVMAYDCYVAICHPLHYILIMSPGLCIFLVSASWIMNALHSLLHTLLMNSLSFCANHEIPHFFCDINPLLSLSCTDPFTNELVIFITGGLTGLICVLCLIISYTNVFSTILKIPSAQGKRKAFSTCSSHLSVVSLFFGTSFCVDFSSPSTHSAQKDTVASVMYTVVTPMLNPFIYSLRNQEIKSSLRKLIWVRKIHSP
Summary of the method: as §1

OR1I1 (Homo sapiens) = target: T4, OR1I1 (Homo sapiens) (UniProt O60431)
T4 sequence (whole entry): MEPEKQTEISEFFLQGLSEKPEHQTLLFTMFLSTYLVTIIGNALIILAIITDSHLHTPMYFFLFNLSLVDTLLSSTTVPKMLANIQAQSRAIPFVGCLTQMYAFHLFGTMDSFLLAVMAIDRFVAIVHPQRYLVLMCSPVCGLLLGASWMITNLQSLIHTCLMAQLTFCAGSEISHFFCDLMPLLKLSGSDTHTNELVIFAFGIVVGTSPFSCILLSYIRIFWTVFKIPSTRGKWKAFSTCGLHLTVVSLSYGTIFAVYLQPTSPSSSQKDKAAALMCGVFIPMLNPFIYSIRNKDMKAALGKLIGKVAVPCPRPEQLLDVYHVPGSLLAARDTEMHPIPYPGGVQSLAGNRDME
Summary of the method: as §1

OR1J1 (Homo sapiens) = target: T5, OR1J1 (Homo sapiens) (UniProt Q8NGS3)
T5 sequence (whole entry): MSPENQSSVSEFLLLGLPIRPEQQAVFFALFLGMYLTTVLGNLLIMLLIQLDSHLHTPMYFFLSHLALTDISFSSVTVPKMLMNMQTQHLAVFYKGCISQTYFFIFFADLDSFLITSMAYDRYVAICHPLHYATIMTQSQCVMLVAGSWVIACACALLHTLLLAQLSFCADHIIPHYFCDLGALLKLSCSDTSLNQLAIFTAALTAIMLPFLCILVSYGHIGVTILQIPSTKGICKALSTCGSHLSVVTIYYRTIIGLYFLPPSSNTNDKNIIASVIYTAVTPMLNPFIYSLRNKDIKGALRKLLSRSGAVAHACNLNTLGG
Summary of the method: as §1

OR1J2 (Homo sapiens) = target: T6, OR1J2 (Homo sapiens) (UniProt Q8NGS2)
T6 sequence (whole entry): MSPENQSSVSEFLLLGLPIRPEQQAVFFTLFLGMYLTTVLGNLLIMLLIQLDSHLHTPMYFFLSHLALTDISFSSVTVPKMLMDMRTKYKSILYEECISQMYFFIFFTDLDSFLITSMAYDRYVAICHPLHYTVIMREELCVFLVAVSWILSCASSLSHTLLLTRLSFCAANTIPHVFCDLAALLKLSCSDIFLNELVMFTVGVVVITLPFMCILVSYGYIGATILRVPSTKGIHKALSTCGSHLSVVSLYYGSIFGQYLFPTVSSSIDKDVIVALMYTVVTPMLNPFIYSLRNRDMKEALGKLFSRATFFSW
Summary of the method: as §1

OR1J4 (Homo sapiens) = target: T7, OR1J4 (Homo sapiens) (UniProt Q8NGS1)
T7 sequence (whole entry): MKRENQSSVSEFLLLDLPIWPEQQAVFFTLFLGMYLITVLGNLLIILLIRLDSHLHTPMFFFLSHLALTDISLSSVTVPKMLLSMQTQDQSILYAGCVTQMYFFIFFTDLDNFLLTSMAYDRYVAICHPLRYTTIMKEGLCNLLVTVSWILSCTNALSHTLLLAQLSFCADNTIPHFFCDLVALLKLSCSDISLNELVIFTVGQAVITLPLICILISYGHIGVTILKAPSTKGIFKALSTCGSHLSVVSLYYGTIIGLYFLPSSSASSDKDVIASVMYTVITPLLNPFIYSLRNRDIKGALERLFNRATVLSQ
Summary of the method: as §1

OR1K1 (Homo sapiens) = target: T8, OR1K1 (Homo sapiens) (UniProt Q8NGR3)
T8 sequence (whole entry): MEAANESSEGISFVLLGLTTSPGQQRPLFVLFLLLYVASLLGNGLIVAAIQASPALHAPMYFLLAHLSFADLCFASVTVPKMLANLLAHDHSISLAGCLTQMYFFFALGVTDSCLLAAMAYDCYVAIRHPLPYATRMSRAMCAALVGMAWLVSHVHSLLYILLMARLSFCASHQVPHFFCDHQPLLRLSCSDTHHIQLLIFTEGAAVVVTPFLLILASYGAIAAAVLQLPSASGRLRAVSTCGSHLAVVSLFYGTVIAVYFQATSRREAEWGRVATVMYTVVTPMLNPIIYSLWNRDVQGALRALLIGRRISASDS
Summary of the method: as §1

OR1L1 = test system: T9, OR1L1
T9 sequence (whole entry): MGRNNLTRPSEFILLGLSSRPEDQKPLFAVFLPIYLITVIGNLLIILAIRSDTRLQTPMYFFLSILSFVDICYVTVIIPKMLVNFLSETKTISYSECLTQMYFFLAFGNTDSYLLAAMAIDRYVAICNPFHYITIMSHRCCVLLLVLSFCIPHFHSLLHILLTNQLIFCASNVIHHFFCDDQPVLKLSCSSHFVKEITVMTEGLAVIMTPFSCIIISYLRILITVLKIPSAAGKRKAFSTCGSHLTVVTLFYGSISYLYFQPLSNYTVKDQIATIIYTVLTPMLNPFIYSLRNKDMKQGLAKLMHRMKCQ
Summary of the method: as §1

OR1L3 (Homo sapiens) = target: T10, OR1L3 (Homo sapiens) (UniProt Q8NH93)
T10 sequence (whole entry): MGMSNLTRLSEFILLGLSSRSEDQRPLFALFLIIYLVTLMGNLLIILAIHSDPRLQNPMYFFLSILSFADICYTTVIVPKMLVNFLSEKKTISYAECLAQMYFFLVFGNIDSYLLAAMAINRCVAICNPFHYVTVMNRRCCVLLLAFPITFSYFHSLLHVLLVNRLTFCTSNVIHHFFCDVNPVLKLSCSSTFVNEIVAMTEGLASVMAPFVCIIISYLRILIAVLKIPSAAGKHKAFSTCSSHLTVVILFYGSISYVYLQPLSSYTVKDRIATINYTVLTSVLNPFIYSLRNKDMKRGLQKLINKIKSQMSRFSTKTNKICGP
Summary of the method: as §1

OR1L4 (Homo sapiens) = target: T11, OR1L4 (Homo sapiens) (UniProt Q8NGR5)
T11 sequence (whole entry): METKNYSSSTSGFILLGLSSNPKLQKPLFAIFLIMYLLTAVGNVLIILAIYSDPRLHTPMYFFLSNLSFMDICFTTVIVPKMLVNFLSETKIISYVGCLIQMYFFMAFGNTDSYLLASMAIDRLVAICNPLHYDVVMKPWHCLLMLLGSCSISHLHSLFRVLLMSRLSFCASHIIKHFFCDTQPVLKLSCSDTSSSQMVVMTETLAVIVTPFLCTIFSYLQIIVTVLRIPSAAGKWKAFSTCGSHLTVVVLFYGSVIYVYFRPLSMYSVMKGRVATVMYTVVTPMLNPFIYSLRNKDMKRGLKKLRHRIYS
Summary of the method: as §1

OR1L4 = test system: T12, OR1L4
T12 sequence (whole entry): T11 sequence (whole entry) with G234R
Summary of the method: as §1

OR1L6 = test system: T13, OR1L6
T13 sequence (whole entry): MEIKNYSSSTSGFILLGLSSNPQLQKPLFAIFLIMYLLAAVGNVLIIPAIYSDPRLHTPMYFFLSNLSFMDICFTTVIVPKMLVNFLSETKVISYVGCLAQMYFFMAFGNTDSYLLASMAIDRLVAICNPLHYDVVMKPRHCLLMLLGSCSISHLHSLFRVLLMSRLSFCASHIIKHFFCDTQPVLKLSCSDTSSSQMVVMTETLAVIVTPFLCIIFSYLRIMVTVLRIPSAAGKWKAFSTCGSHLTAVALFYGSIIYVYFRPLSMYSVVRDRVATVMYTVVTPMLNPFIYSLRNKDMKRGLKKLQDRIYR
Summary of the method: as §1

OR1L8 (Homo sapiens) = target: T14, OR1L8 (Homo sapiens) (UniProt Q8NGR8)
T14 sequence (whole entry): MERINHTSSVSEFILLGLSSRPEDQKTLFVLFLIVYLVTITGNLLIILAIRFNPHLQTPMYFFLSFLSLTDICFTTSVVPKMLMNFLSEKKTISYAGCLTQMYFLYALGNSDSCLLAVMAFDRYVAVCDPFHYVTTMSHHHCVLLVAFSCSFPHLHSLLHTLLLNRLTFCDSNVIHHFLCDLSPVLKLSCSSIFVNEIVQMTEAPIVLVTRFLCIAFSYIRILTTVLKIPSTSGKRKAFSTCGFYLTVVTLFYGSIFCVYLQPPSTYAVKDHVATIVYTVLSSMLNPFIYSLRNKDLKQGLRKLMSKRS
Summary of the method: as §1

OR1L8 T27P R211P = test system: T15, OR1L8 T27P R211P
T15 sequence (whole entry): T14 sequence (whole entry) with T27P, R211P
Summary of the method: as §1

OR1M1 (Homo sapiens) = target: T16, OR1M1 (Homo sapiens) (UniProt Q8NGA1)
T16 sequence (whole entry): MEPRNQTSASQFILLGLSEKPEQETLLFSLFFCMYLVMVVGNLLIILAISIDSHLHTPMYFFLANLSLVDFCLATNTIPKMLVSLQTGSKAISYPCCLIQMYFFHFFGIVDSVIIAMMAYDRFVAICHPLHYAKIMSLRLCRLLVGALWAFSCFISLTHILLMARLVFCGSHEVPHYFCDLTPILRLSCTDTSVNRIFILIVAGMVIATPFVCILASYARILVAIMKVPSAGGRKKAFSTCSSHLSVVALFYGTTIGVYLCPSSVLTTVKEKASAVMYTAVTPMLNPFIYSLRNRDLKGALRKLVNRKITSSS
Summary of the method: as §1

OR1N1 (Homo sapiens) = target: T17, OR1N1 (Homo sapiens) (UniProt Q8NGS0)
T17 sequence (whole entry): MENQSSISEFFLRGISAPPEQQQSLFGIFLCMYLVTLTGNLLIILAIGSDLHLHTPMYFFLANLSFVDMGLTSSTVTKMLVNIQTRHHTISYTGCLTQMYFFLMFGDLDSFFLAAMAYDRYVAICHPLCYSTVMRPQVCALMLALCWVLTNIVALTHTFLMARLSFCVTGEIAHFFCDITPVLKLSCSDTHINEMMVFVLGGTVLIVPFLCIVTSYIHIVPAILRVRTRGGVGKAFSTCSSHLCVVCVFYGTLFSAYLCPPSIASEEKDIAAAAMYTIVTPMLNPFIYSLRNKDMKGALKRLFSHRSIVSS
Summary of the method: as §1

OR1N2 W37R = test system: T18, OR1N2 W37R
T18 sequence (whole entry): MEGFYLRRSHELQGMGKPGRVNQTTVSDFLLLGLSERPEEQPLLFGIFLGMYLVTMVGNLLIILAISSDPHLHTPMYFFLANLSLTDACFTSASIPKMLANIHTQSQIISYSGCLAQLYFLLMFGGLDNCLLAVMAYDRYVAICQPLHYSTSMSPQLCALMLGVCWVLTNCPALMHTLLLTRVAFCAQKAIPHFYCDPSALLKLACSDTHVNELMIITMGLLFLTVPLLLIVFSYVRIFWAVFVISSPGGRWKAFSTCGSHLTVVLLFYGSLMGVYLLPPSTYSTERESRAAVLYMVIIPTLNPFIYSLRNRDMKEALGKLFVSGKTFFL
Summary of the method: as §1

Measured: odorant receptor agonist call

CC1=C(O)C(=O)C(C)O1 (centres undefined)
inactive: OR1F12P (Homo sapiens) | OR1F1 | OR1G1 (Homo sapiens) | OR1I1 (Homo sapiens) | OR1J1 (Homo sapiens) | OR1J2 (Homo sapiens) | OR1J4 (Homo sapiens) | OR1K1 (Homo sapiens) | OR1L1 | OR1L3 (Homo sapiens) | OR1L4 (Homo sapiens) | OR1L4 | OR1L6 | OR1L8 (Homo sapiens) | OR1L8 T27P R211P | OR1M1 (Homo sapiens) | OR1N1 (Homo sapiens) | OR1N2 W37R

CCC(=O)O
inactive: OR1G1 (Homo sapiens)
